Data on twelve molecules can be found in ChEMBL document CHEMBL1145116, “Imidazo[1,2-b]pyridazines, novel nucleus with potent and broad spectrum activity against human picornaviruses: design, synthesis, and biological evaluation” (J Med Chem, 2003).

A word on the IC50: it is the midpoint of a concentration-inhibition curve.

Experiment [1] concerns rhinovirus B14. In words: (§1) Antiviral activity was evaluated against rhino virus using PRA assay. It counts as functional, organism-based, human rhinovirus14. The settings on record: Rhinovirus B. The essentials:
(§2)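 Rhinovirus 14 was adsorbed for 1 h at room temperature onto confluent H-HeLa monolayers grown in medium 199 with 10% FBS. Cells were overlaid with agarose and growth medium (5% FBS) containing compound in DMSO (final DMSO 0.01%), then held at 37 °C under CO2 until plaques appeared in DMSO controls. Plates were formalin-fixed, crystal-violet stained and plaques counted, with duplicate wells averaged. IC50/IC90 were computed by Reed–Muench.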

In experiment [2] the test system is rhinovirus B14. In words: (§3) Cytopathic effect was evaluated against rhino virus usingCPE/XTT assay. Format: functional, human rhinovirus14. The method in brief: (§4)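 HeLa cells were seeded at 10 000 per well in medium 199 with 5% FBS and grown overnight at 37 °C. Surviving cells were read with XTT (0.4 mg/mL) plus PMS after 3-4 h at 37 °C. IC50 (CPE inhibition) and TC50 (versus a no-drug, no-virus control) came from the linear portion of the dose–response curves.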
On the technique in general: Protection from cytopathic effect is a common read-out in antiviral testing.

Experiment [3] deals with Human rhinovirus sp. The description is as §1. Format: functional, organism-based, human rhinovirus14. The essentials:
as §2

The test system of the next experiment is Human rhinovirus 1A. In words: Broad spectrum antiviral activity was evaluated against HRV-1A. Format: functional, organism-based, human rhinovirus1a.
For experiment [4], the system named is Coxsackievirus A21. In words: Broad spectrum antiviral activity was evaluated against coxsackievirus A21 mouse muscle adapted (CA21M). The note with it: Enterovirus C, Muscle tissue. It counts as functional, organism-based.
In the next experiment the test system is rhinovirus A16. In words: Broad spectrum antiviral activity was evaluated against HRV-16. The note with it: Rhinovirus A. It counts as functional, organism-based.
For the next experiment, the system named is rhinovirus A2. In words: Broad spectrum antiviral activity was evaluated against HRV-2. It counts as functional, organism-based, human rhinovirus2. The note with it: Rhinovirus A.
Experiment [5] relates to Coxsackievirus A21. In words: Broad spectrum antiviral activity was evaluated against CA21C. The settings on record: Enterovirus C. Format: functional, organism-based.
The test system of the next experiment is Coxsackievirus B3. In words: Broad spectrum antiviral activity was evaluated against CB3. The note with it: Enterovirus B. It counts as functional, organism-based, and coxsackievirus b3.
The test system of a further experiment is Poliovirus 1. In words: Broad spectrum antiviral activity was evaluated against PV1. Format: functional, organism-based. The settings on record: Enterovirus C.
For experiment [6], the system named is Human rhinovirus sp. The description is as §3. It counts as functional, human rhinovirus14. The method in brief: as §4

Molecules are shown by their SMILES. Values after ≈ are worked out from the molar mass of the structure shown.

For the molecule `CNC(=O)/C=C(\c1ccc(C)cc1)c1ccc2nc(N)c(-c3ccc(F)cc3)n2n1`, in the experiment on rhinovirus B14 [1], half-maximal inhibition (IC50) was put at 0.23 µg/mL (≈ 0.573 µM). This molecule came in with a TC50 with rhinovirus B14 [2] of over 10 µg/mL.

For the molecule `Nc1nc2ccc(/C(=N/Nc3ccccc3)c3ccccc3)nn2c1-c1ccc(F)cc1`, in the experiment with rhinovirus B14 [1], the IC50 is over 10 µg/mL. The same molecule returned a TC50 with rhinovirus B14 [2] of over 10 µg/mL.

`CNC(=O)/C=C(/c1ccccc1)c1ccc2nc(N)c(-c3ccc(F)cc3)n2n1` came in with an IC50 with rhinovirus B14 [1] of over 10 µg/mL.

Regarding `CNC(=O)/C=C(/c1ccc(C)cc1)c1ccc2nc(N)c(-c3ccc(F)cc3)n2n1`, the IC50 with rhinovirus B14 [1] is over 10 µg/mL. The TC50 in the experiment with rhinovirus B14 [2] is over 10 µg/mL.

For the molecule `CCOC(=O)/C=C(\c1ccccc1)c1ccc2nc(N)c(-c3ccc(F)cc3)n2n1`, the IC50 in the experiment with rhinovirus B14 [1] is over 10 µg/mL.

In the experiment on rhinovirus B14 [1], `CNC(=O)/C=C(\c1ccccc1)c1ccc2nc(N)c(-c3ccc(F)cc3)n2n1` came in with an IC50 of 0.11 µg/mL (≈ 0.284 µM). In addition, in the experiment on rhinovirus B14 [2], the TC50 is 4.06 µg/mL (≈ 10.5 µM).

Regarding `Nc1nc2ccc(C(=O)c3ccccc3)nn2c1-c1ccccc1`, the IC50 in the experiment on Human rhinovirus sp. [3] amounted to 7.19 µg/mL (≈ 22.9 µM).

In the case of `CNC(=O)/C=C(/c1ccc(OC)cc1)c1ccc2nc(N)c(-c3ccc(F)cc3)n2n1`, it took 4.2 µg/mL (≈ 10.1 µM) to reach half-maximal inhibition in the experiment with rhinovirus B14 [1] (IC50). This molecule also had a TC50 in the experiment with rhinovirus B14 [2] of over 10 µg/mL.

For the molecule `Nc1nc2ccc(/C(=N/O)c3ccccc3)nn2c1-c1ccccc1`, the IC50 in the experiment with Human rhinovirus 1A turned out to be 0.05 µg/mL (≈ 0.152 µM); in the experiment with Coxsackievirus A21 [4], 0.02 µg/mL (≈ 0.0607 µM); in the experiment with rhinovirus A16, 0.06 µg/mL (≈ 0.182 µM); in the experiment with rhinovirus A2, 0.03 µg/mL (≈ 0.0911 µM); with Coxsackievirus A21 [5], 0.04 µg/mL (≈ 0.121 µM); in the experiment on Coxsackievirus B3, 0.05 µg/mL (≈ 0.152 µM). Moreover, the IC50 with Poliovirus 1 and in the experiment with rhinovirus B14 [1] was 0.04 µg/mL (≈ 0.121 µM) in each case. In addition, the TC50 with rhinovirus B14 [2] is over 10 µg/mL.

Molecule `CNC(=O)/C=C(\c1ccc(OC)cc1)c1ccc2nc(N)c(-c3ccc(F)cc3)n2n1` had an IC50 in the experiment with rhinovirus B14 [1] of 0.6 µg/mL (≈ 1.44 µM). The TC50 in the experiment on rhinovirus B14 [2] is over 10 µg/mL.

In the experiment with Human rhinovirus sp. [3], `Nc1nc2ccc(/C(=N/O)c3ccccc3)nn2c1-c1ccc(F)cc1` yielded an IC50 of 0.05 µg/mL (≈ 0.144 µM). Also, in the experiment with Human rhinovirus sp. [6], the TC50 is over 10 µg/mL.

`CC(C)S(=O)(=O)n1c(N)nc2ccc(/C(=N/O)c3ccccc3)cc21` [ENVIROXIME] gave an IC50 with Human rhinovirus sp. [3] of 0.05 µg/mL (≈ 0.139 µM).
